{"source": "paper PMC5035373", "about": "(Diabetes Technology & Therapeutics, 2016)", "key": {"[1]": {"assay": "Insulin pharmacokinetics after ID", "assay_type": "in vivo, human", "details": "for Insulin AUC 0–1 / Insulin AUC 0–1.5 / Insulin AUC 4–6: SD; for Cmax, median / Insulin AUC (360 min), median / Tmax, median: 0.2 U/kg", "summary_of_the_method": "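Open-label randomized crossover in type 2 diabetics (30–70 y, BMI <35, HbA1c 6.5%–10%, drug-naive or metformin only). Insulin aspart 0.2 U/kg into right lower abdomen, intradermal via MicronJet or SC via pen, 4–14 days apart, fasting or pre-standard meal. Blood at −5 min, baseline, every 10 min to 2 h, then every 30 min to 6 h. Insulin measured by immunoassay; AUC, partial AUCs, AUCID/AUCSC derived.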"}, "[2]": {"tested_on": "patients with type 2 diabetes", "assay": "Safety and tolerability: adverse events, pain per visual analog scale", "assay_type": "in vivo, human", "summary_of_the_method": "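All enrolled patients were analysed for safety. Injection-site reactions, AEs and SAEs were recorded on study days and later visits, with their relation to the intervention. Insertion pain was rated on a visual analog scale and preference was surveyed. Intradermal vs SC tolerability was compared within subjects by Wilcoxon paired test.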"}, "[3]": {"details": "ID via MicronJet needle, all patients, n = 14"}, "[4]": {"details": "ID via MicronJet needle, before standard meal test, n = 3"}, "[5]": {"details": "SC conventional needle, all patients, n = 14"}, "[6]": {"details": "SC conventional needle, before standard meal test, n = 3"}, "[7]": {"details": "SC conventional needle, fasting, n = 11"}}}
{"substance": "Insulin aspart", "values": [{"measurement": "Insulin AUC 0–1", "setting": "[1]; ID MicronJet, 0–1 h, fasting population n = 11, mean ± SD", "value": "3695.2 ± 1593.3", "unit": "μU/mL/min"}, {"measurement": "Insulin AUC 0–1.5", "setting": "[1]; ID MicronJet, 0–1.5 h, fasting population n = 11, mean ± SD", "value": "4912.0 ± 2154.6", "unit": "μU/mL/min"}, {"measurement": "Insulin AUC 0–1.5", "setting": "[1]; ID MicronJet, 0–1.5 h postinjection, overall population n = 14, mean ± SD", "value": "5156.3 ± 1988.7", "unit": "μU/mL/min"}, {"measurement": "Insulin AUC 4–6", "setting": "[1]; ID MicronJet, 4–6 h, fasting population n = 11, mean ± SD", "value": "2027.3 ± 946.5", "unit": "μU/mL/min"}, {"measurement": "Insulin AUC 4–6", "setting": "[1]; ID MicronJet, 4–6 h postinjection, overall population n = 14, mean ± SD", "value": "2054.4 ± 857.7", "unit": "μU/mL/min"}, {"measurement": "Cmax, median", "setting": "[1]; [3]", "value": 80, "unit": "μU/mL"}, {"measurement": "Insulin AUC (360 min), median", "setting": "[1]; [3]", "value": 9913.75, "unit": "μU/mL/min"}, {"measurement": "Tmax, median", "setting": "[1]; [3]", "value": 0.583, "unit": "h"}, {"measurement": "Cmax, median", "setting": "[1]; [4]", "value": 95, "unit": "μU/mL"}, {"measurement": "Insulin AUC (360 min), median", "setting": "[1]; [4]", "value": 12690, "unit": "μU/mL/min"}, {"measurement": "Tmax, median", "setting": "[1]; [4]", "value": 0.833, "unit": "h"}, {"measurement": "Cmax, median", "setting": "[1]; ID via MicronJet needle, fasting, n = 11", "value": 79, "unit": "μU/mL"}, {"measurement": "Cmax, median", "setting": "[1]; [5]", "value": 55, "unit": "μU/mL"}, {"measurement": "Insulin AUC (360 min), median", "setting": "[1]; [5]", "value": 10936.25, "unit": "μU/mL/min"}, {"measurement": "Tmax, median", "setting": "[1]; [5]", "value": 1.46, "unit": "h"}, {"measurement": "Cmax, median", "setting": "[1]; [6]", "value": 68, "unit": "μU/mL"}, {"measurement": "Insulin AUC (360 min), median", "setting": "[1]; [6]", "value": 13960, "unit": "μU/mL/min"}, {"measurement": "Tmax, median", "setting": "[1]; [6]", "value": 1.17, "unit": "h"}, {"measurement": "Cmax, median", "setting": "[1]; [7]", "value": 54.5, "unit": "μU/mL"}, {"measurement": "Insulin AUC (360 min), median", "setting": "[1]; [7]", "value": "10,407.5 μU/mL/min"}, {"measurement": "Tmax, median", "setting": "[1]; SC via NovoPen conventional needle, fasting, n = 11, type 2 diabetes", "value": 1.5, "unit": "h"}, {"measurement": "Insulin AUC 0–1", "setting": "[1]; SC, 0–1 h, fasting population n = 11, mean ± SD", "value": "2346.1 ± 609.7", "unit": "μU/mL/min"}, {"measurement": "Insulin AUC 0–1", "setting": "[1]; SC, 0–1 h postinjection, overall population n = 14, mean ± SD, post hoc", "value": "2534.1 ± 737.1", "unit": "μU/mL/min"}, {"measurement": "Insulin AUC 0–1.5", "setting": "[1]; SC, 0–1.5 h, fasting population n = 11, mean ± SD", "value": "3647.7 ± 904.0", "unit": "μU/mL/min"}, {"measurement": "Insulin AUC 0–1.5", "setting": "[1]; SC, 0–1.5 h postinjection, overall population n = 14, mean ± SD", "value": "4035.4 ± 1255.9", "unit": "μU/mL/min"}, {"measurement": "Insulin AUC 4–6", "setting": "[1]; SC, 4–6 h, fasting population n = 11, mean ± SD", "value": "2903.3 ± 1571.9", "unit": "μU/mL/min"}, {"measurement": "Insulin AUC 4–6", "setting": "[1]; SC, 4–6 h postinjection, overall population n = 14, mean ± SD", "value": "2929.0 ± 1412.1", "unit": "μU/mL/min"}, {"measurement": "Subjects experiencing AEs", "setting": "[2]; 17 patients in safety analysis, 5 AEs in total", "value": "3 of 17"}, {"measurement": "Local AEs (injection site reactions)", "setting": "[2]; all 17 patients, ID and SC injections", "value": "No local AEs (injection site reactions) were reported"}]}
